Eleven compounds from ChEMBL document CHEMBL1914434, “Synthesis, computational studies and preliminary pharmacological evaluation of 2-[4-(aryl substituted) piperazin-1-yl] N, N-diphenylacetamides as potential antipsychotics” (Eur J Med Chem, 2011) can be followed below.

The test system of data set [1] is Mus musculus. The experiment in a line: Antipsychotic activity in ip dosed Swiss albino mouse assessed as inhibition of 5-hydoxytryptophan-induced head twitches behavior administered 30 mins prior to 5-hydoxytryptophan challenge measured at 10 mins intervals for 30 mins after 20 mins post dose. It is filed as functional. A digest of the protocol:
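Mice (n = 6/group) pretreated with pargyline 75 mg/kg i.p. to slow 5-HTP breakdown; test compound given i.p. 30 min later, then 5-HTP 50 mg/kg i.p. after a further 30 min. Head twitches scored at 10 min intervals for 30 min from 20 min post-5-HTP. Data as mean ± SEM total score; ED50 (mg/kg, i.p.); Kruskal-Wallis or one-way ANOVA vs control.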

The species entered for data set [2] is Mus musculus. The experiment in a line: Toxicity in albino mouse assessed as induction of catalepsy measured at 30 mins intervals until 240 mins. It is filed as organism-based. Particulars: in vivo. The method in brief: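 Test drug given i.p. to albino mice (n = 6) in place of haloperidol reference (1.0 mg/kg i.p.). Bar test: time (s) holding forelimbs extended on 4 cm high, 1.0 cm diameter wooden bar, cut-off 1100 s, read at 30 min intervals to 120 min and at 240 min. Run 10.00–16.00 h, quiet room, 23–25 °C. ED50 (mg/kg, i.p.).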

Data set [3] relates to Mus musculus. The experiment in a line: Antipsychotic activity in ip dosed Swiss albino mouse assessed as inhibition of apomorphine-induced mesh climbing response administered 10 mins prior to apomorphine challenge measured at 5 mins intervals for up to 20 mins after 10 mins post dose. It is filed as functional. The method in brief:
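Groups of six mice given test compound, saline (control) or clozapine i.p.; apomorphine 2.5 mg/kg i.p. 10 min later. Mesh climbing scored (0 = no paws on cage) at 5 min intervals for 20 min from 10 min post-apomorphine, maximum total score 20. Mean ± SEM; ED50 (mg/kg, i.p.); Kruskal-Wallis or one-way ANOVA vs control.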

Regarding `O=C(CN1CCN(c2ccccc2)CC1)N(c1ccccc1)c1ccccc1`, the ED50 (usually the midpoint of the dose-response relation) in the data set with Mus musculus [1] came to 27 mg/kg; in the data set filed under Mus musculus [2], 50 mg/kg; in the data set on Mus musculus [3], 20.5 mg/kg.
On to `Cc1ccc(N2CCN(CC(=O)N(c3ccccc3)c3ccccc3)CC2)cc1`, for which the ED50 with Mus musculus [1] is 31.2 mg/kg; in the data set listed under Mus musculus [2], greater than 40 mg/kg; in the data set on Mus musculus [3], greater than 20 mg/kg.
Regarding `Cc1cccc(N2CCN(CC(=O)N(c3ccccc3)c3ccccc3)CC2)c1C`, the ED50 with Mus musculus [1] was greater than 30 mg/kg; in the data set listed under Mus musculus [2], greater than 40 mg/kg; in the data set with Mus musculus [3], 28.5 mg/kg.
For `O=C(CN1CCN(c2cccc(C(F)(F)F)c2)CC1)N(c1ccccc1)c1ccccc1`, the median effective dose (ED50) in the data set on Mus musculus [1] was determined as 30 mg/kg; in the data set filed under Mus musculus [2], 48 mg/kg; with Mus musculus [3], 21.3 mg/kg.
Regarding `COc1ccccc1N1CCN(CC(=O)N(c2ccccc2)c2ccccc2)CC1`, the figures for the 50% effective dose (ED50) in the data set with Mus musculus [1], in the data set filed under Mus musculus [2] and in the data set with Mus musculus [3] were 12.7 mg/kg, 50.4 mg/kg and 8.2 mg/kg, respectively.
`COc1cccc(N2CCN(CC(=O)N(c3ccccc3)c3ccccc3)CC2)c1`: the 50% effective dose (ED50) with Mus musculus [1] amounted to 15.5 mg/kg; in the data set filed under Mus musculus [2] it was 55.4 mg/kg; in the data set with Mus musculus [3], 10 mg/kg.
Consider `O=C(CN1CCN(c2cccc(Cl)c2)CC1)N(c1ccccc1)c1ccccc1`, for which the ED50 turned out to be 18 mg/kg in the data set with Mus musculus [1], 48.4 mg/kg in the data set filed under Mus musculus [2] and 16.5 mg/kg in the data set with Mus musculus [3].
The like results for `O=C(CN1CCN(c2ccc(Cl)c(Cl)c2)CC1)N(c1ccccc1)c1ccccc1` were, in that order, greater than 20 mg/kg, 45 mg/kg and 24 mg/kg.
The matching figures for `O=C(CN1CCN(c2ccc(F)cc2)CC1)N(c1ccccc1)c1ccccc1`: 20 mg/kg, greater than 40 mg/kg and 13.4 mg/kg.
`O=C(CN1CCN(c2ccc([N+](=O)[O-])cc2)CC1)N(c1ccccc1)c1ccccc1`: the results for the 50% effective dose (ED50) in the data set with Mus musculus [1], in the data set listed under Mus musculus [2] and in the data set on Mus musculus [3] were greater than 40 mg/kg, greater than 40 mg/kg and 30 mg/kg, respectively.
As to `CN1CCN(C2=Nc3cc(Cl)ccc3Nc3ccccc32)CC1` [CLOZAPINE], the results for the 50% effective dose (ED50) with Mus musculus [1] and with Mus musculus [3] were 2.8 mg/kg and 8.7 mg/kg, respectively.
